{
  "source": "ChEMBL document CHEMBL3351743",
  "about": "“Chemopreventive effects of (-)-hinokinin against 1,2-dimethylhydrazine-induced genotoxicity and preneoplastic lesions in rat colon” (J Nat Prod, 2014)",
  "key": {"Rattus norvegicus [1]": {"system": "Rattus norvegicus", "experiment": "Anticarcinogenic activity in Wistar rat colon assessed as reduction in frequency of DMH-induced aberrant crypt foci in distal segment at 10 to 40 mg/kg, po administered five times per week for 4 weeks", "format": "functional, organism-based", "method_in_brief": "(§1)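 Male Wistar rats (~120 g, 4−5 weeks old, 1 week acclimation), six per group. Compound in water/Tween 80 (97:3) given by gavage five times weekly for 4 weeks. DMH dissolved in EDTA solution, 160 mg/kg total given as four sc injections of 40 mg/kg, twice weekly over the first 2 weeks. Colons formalin-fixed 24 h, stained with 0.02% methylene blue; 50 fields per segment at 100×; ACF counted, mean ± SD, ANOVA/Tukey.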"}, "Rattus norvegicus [2]": {"system": "Rattus norvegicus", "experiment": "Anticarcinogenic activity in Wistar rat colon assessed as reduction in frequency of DMH-induced aberrant crypt foci in proximal segment at 10 to 40 mg/kg, po administered five times per week for 4 weeks", "format": "functional, organism-based", "method_in_brief": "as §1"}, "Rattus norvegicus [3]": {"system": "Rattus norvegicus", "experiment": "Antigenotoxic activity in Wistar rat peripheral blood assessed as reduction in DMH-induced increase in nucleoids at 10 mg/kg, po administered daily for 7 days", "format": "functional", "parameters": "scale not given: the % may be the effect or the level left", "method_in_brief": "(§2)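 Male Wistar rats, six per group. Compound in water/Tween 80 (97:3) given by daily gavage for 7 days. DMH 40 mg/kg sc given 4 h before sampling on day 7. Cells used only at ≥80% viability. Scoring: 100 nucleoids per animal visually classed 0–3 by tail length relative to head diameter. % reduction = (DMH − treated)/(DMH − negative control) × 100, based on damaged cells.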"}, "Rattus norvegicus [4]": {"system": "Rattus norvegicus", "experiment": "Toxicity in Wistar rat assessed as body weight gain at 40 mg/kg, po administered five times per week for 4 weeks", "format": "organism-based", "parameters": "dose 40 mg/kg, route oral", "conditions": "in vivo, 672 h", "method_in_brief": "(§3)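 Male Wistar rats, six per group, dosed by gavage in water/Tween 80 (97:3) five times weekly for 4 weeks, with or without DMH (four sc injections of 40 mg/kg in the first 2 weeks). Body weight and water intake recorded daily; mean ± SD.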"}, "Rattus norvegicus [5]": {"system": "Rattus norvegicus", "experiment": "Toxicity in Wistar rat assessed as body weight gain at 10 to 40 mg/kg, po administered daily for 7 days", "format": "organism-based", "parameters": "dose 10-40 mg/kg, route oral", "conditions": "in vivo, 168 h", "method_in_brief": "(§4)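 Male Wistar rats, six per group, compound dosed by gavage in water/Tween 80 (97:3) daily for 7 days, with or without DMH 40 mg/kg sc. Body weight and water intake recorded daily; mean ± SD.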"}, "Rattus norvegicus [6]": {"system": "Rattus norvegicus", "experiment": "Antigenotoxic activity in Wistar rat peripheral blood assessed as reduction in DMH-induced increase in nucleoids at 40 mg/kg, po administered daily for 7 days", "format": "functional", "parameters": "scale not given: the % may be the effect or the level left", "method_in_brief": "as §2"}, "Rattus norvegicus [7]": {"system": "Rattus norvegicus", "experiment": "Toxicity in Wistar rat assessed as change in water intake at 40 mg/kg, po administered five times per week for 4 weeks", "format": "organism-based", "parameters": "dose 40 mg/kg, route oral", "conditions": "in vivo, 672 h", "method_in_brief": "as §3"}, "Rattus norvegicus [8]": {"system": "Rattus norvegicus", "experiment": "Antigenotoxic activity in Wistar rat peripheral blood assessed as reduction in DMH-induced increase in nucleoids at 20 mg/kg, po administered daily for 7 days", "format": "functional", "parameters": "scale not given: the % may be the effect or the level left", "method_in_brief": "as §2"}, "Rattus norvegicus [9]": {"system": "Rattus norvegicus", "experiment": "Toxicity in Wistar rat assessed as change in water intake at 10 to 40 mg/kg, po administered daily for 7 days", "format": "organism-based", "parameters": "dose 10-40 mg/kg, route oral", "conditions": "in vivo, 168 h", "method_in_brief": "as §4"}, "Rattus norvegicus [10]": {"system": "Rattus norvegicus", "experiment": "Anticarcinogenic activity in Wistar rat colon assessed as reduction in frequency of DMH-induced aberrant crypt foci in middle segment at 10 to 40 mg/kg, po administered five times per week for 4 weeks", "format": "functional, organism-based", "method_in_brief": "as §1"}},
  "note": "Activity calls are given as the source filed them. The rule behind the calls is not given here.",
  "data": [
    {"molecule": "O=C1OC[C@H](Cc2ccc3c(c2)OCO3)[C@H]1Cc1ccc2c(c1)OCO2", "note": "[HINOKININ]", "values": [
      {"measurement": "Activity", "setting": "Rattus norvegicus [1]", "result": "Active"},
      {"measurement": "Activity", "setting": "Rattus norvegicus [2]", "result": "inactive"},
      {"measurement": "Activity", "setting": "Rattus norvegicus [3]", "result": 43.2, "unit": "%"},
      {"measurement": "Activity", "setting": "Rattus norvegicus [4]", "result": "Non-toxic"},
      {"measurement": "Activity", "setting": "Rattus norvegicus [5]", "result": "Non-toxic"},
      {"measurement": "Activity", "setting": "Rattus norvegicus [6]", "result": 54.7, "unit": "%"},
      {"measurement": "Activity", "setting": "Rattus norvegicus [7]", "result": "Non-toxic"},
      {"measurement": "Activity", "setting": "Rattus norvegicus [8]", "result": 50.4, "unit": "%"},
      {"measurement": "Activity", "setting": "Rattus norvegicus [9]", "result": "Non-toxic"},
      {"measurement": "Activity", "setting": "Rattus norvegicus [10]", "result": "Active"}
    ]}
  ]
}
